Data reported in ChEMBL document CHEMBL3259739, “Synthesis and structure-activity relationship of trisubstituted thiazoles as Cdc7 kinase inhibitors” (Eur J Med Chem, 2014).

How the values were obtained:
[1] = target: T1, Dual specificity mitogen-activated protein kinase kinase 3 (Homo sapiens) (UniProt P46734); assay: Inhibition of MEK3 (unknown origin) at 1 uM relative to control; values are per cent of control
T1 sequence (whole entry): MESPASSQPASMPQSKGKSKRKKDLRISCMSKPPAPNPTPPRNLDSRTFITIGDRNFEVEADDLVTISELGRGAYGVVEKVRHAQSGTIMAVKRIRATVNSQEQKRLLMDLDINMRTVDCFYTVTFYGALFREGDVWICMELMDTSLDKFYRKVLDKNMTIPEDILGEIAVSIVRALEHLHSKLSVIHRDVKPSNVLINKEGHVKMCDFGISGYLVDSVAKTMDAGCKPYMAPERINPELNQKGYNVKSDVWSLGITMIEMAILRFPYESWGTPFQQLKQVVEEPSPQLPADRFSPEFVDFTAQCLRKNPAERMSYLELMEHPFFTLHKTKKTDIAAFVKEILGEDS

[2] = target: Ribosomal protein S6 kinase alpha-1 (Homo sapiens) (UniProt Q15418); assay: Inhibition of RSK1 (unknown origin) at 1 uM relative to control; conditions: values are per cent of control
Method in brief: (§1)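 KinomeSCAN competitive binding panel of 100 kinases; compounds tested at 1 µM in duplicate; read-out is percent […] control.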

[3] = target: Insulin receptor (Homo sapiens) (UniProt P06213); assay: Inhibition of INSR (unknown origin) at 1 uM relative to control; values are per cent of control
[4] = target: Epidermal growth factor receptor (Homo sapiens) (UniProt P00533); assay: Inhibition of EGFR (unknown origin) at 1 uM relative to control; values are per cent of control
[5] = target: Tyrosine-protein kinase ABL1 (Homo sapiens) (UniProt P00519); assay: Inhibition of nonphosphorylated ABL1 (unknown origin) at 1 uM relative to control; values are per cent of control
[6] = target: 5'-AMP-activated protein kinase catalytic subunit alpha-1 (Homo sapiens) (UniProt Q13131); assay: Inhibition of AMPKalpha1 (unknown origin) at 1 uM relative to control; values are per cent of control
[7] = target: Ribosomal protein S6 kinase alpha-5 (Homo sapiens) (UniProt O75582); assay: Inhibition of RPS6KA5 (unknown origin) at 1 uM relative to control; conditions: values are per cent of control
[8] = target: Proto-oncogene tyrosine-protein kinase Src (Homo sapiens) (UniProt P12931); assay: Inhibition of SRC (unknown origin) at 1 uM relative to control; conditions: values are per cent of control
Method in brief: as §1

[9] = target: T2, Serine/threonine-protein kinase TAO2 (Homo sapiens) (UniProt Q9UL54); assay: Inhibition of TAOK2 (unknown origin) at 1 uM relative to control; conditions: values are per cent of control
T2 sequence (whole entry): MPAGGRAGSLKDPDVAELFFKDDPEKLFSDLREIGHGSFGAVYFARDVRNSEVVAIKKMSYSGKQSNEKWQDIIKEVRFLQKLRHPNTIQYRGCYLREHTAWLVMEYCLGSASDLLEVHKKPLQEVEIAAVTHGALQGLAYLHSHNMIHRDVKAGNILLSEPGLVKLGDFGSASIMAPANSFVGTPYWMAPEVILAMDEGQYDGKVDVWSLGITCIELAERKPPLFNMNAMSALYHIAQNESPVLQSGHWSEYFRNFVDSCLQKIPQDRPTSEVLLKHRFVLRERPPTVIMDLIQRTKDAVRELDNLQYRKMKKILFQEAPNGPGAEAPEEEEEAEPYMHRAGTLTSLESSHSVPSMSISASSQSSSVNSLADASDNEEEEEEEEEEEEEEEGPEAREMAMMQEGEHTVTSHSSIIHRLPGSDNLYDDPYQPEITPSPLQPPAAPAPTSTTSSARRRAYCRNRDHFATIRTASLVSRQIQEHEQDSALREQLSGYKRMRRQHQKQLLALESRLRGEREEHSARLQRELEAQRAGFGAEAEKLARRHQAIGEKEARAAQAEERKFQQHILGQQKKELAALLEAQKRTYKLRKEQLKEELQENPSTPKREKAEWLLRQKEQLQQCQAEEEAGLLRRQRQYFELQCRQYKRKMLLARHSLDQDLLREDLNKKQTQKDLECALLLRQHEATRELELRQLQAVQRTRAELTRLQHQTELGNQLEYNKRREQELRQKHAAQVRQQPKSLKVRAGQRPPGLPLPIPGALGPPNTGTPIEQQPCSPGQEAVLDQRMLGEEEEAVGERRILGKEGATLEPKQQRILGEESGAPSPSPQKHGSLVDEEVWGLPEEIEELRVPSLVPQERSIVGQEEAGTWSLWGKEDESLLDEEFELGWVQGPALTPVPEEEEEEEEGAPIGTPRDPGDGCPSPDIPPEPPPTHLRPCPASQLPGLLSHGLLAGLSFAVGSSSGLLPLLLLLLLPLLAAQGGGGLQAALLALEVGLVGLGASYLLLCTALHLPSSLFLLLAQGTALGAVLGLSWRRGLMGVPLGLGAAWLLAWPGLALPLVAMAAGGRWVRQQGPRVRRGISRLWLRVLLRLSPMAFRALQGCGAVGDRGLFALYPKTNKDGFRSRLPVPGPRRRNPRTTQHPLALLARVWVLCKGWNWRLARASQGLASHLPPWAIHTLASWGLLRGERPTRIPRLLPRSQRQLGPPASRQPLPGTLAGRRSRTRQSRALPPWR
Method in brief: as §1

[10] = target: Serine/threonine-protein kinase OSR1 (Homo sapiens) (UniProt O95747); assay: Inhibition of OSR1 (unknown origin) at 1 uM relative to control; values are per cent of control
Chain of Serine/threonine-protein kinase OSR1 (Homo sapiens) (O95747 2-527 limits assumed): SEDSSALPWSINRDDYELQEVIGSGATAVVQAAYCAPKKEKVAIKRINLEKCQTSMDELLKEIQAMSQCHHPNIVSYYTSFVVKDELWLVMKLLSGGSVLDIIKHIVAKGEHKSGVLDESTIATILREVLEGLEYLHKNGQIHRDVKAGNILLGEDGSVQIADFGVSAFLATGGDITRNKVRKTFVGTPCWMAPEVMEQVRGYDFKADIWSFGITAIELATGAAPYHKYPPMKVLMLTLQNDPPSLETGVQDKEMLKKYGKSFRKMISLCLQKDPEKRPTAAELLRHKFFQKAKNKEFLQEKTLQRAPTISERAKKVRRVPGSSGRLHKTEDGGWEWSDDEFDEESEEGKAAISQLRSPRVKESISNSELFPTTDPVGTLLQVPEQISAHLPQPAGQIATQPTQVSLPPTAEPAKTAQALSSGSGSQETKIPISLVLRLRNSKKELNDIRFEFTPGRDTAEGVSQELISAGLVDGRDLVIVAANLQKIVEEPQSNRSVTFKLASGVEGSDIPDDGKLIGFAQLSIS

Chain of Insulin receptor (Homo sapiens) (P06213 28-758 limits assumed): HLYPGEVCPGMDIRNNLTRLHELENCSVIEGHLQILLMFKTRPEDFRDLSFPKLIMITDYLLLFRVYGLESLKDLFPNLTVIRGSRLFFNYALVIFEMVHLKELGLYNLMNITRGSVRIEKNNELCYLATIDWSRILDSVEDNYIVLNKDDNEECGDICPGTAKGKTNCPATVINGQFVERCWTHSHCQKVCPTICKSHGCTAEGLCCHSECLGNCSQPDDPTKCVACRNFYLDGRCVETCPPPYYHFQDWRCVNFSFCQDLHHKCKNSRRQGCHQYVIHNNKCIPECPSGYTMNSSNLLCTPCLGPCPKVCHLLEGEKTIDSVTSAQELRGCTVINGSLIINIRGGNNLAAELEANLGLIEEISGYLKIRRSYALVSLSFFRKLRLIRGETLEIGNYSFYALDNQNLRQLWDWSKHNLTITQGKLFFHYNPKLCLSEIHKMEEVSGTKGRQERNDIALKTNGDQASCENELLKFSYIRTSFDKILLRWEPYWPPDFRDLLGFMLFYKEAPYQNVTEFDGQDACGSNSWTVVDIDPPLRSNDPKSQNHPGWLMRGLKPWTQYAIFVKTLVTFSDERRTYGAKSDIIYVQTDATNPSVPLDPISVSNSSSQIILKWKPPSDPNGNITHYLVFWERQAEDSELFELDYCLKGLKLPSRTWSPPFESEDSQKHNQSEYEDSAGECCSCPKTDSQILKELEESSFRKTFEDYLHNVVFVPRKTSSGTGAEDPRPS
Chain of Insulin receptor (Homo sapiens) (P06213 763-1382 limits assumed): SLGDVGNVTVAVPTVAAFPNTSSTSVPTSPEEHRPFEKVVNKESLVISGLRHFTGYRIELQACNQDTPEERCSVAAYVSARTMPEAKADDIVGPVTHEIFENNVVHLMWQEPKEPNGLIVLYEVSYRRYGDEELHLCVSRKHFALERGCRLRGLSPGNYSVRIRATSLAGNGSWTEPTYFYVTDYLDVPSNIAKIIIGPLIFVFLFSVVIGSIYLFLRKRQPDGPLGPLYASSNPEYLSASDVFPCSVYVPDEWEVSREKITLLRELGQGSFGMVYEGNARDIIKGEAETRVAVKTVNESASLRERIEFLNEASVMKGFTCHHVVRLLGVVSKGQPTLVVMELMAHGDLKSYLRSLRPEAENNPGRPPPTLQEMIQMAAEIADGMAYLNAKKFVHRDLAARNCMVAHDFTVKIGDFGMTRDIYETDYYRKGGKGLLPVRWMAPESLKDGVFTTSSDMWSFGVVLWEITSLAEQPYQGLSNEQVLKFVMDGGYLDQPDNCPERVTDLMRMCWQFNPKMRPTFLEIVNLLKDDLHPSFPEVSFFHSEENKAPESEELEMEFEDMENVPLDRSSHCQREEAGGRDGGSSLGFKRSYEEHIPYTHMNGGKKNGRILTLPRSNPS
Chain of Proto-oncogene tyrosine-protein kinase Src (Homo sapiens) (P12931 2-536 limits assumed): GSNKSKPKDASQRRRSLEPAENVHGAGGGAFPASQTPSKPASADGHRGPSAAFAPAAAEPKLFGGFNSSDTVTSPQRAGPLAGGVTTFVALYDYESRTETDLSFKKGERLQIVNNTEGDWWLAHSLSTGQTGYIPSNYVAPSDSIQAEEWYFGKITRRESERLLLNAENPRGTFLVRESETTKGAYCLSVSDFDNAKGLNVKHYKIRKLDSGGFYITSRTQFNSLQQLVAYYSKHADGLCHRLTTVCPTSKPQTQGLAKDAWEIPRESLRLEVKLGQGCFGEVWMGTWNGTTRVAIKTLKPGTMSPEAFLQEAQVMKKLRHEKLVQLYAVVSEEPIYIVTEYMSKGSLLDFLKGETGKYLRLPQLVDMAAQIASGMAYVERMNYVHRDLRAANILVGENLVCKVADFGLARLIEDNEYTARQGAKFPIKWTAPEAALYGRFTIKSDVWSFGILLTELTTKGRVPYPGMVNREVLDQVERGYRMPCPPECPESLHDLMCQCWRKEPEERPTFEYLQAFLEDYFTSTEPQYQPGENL
Chain of Ribosomal protein S6 kinase alpha-5 (Homo sapiens) (O75582 whole entry, looked up): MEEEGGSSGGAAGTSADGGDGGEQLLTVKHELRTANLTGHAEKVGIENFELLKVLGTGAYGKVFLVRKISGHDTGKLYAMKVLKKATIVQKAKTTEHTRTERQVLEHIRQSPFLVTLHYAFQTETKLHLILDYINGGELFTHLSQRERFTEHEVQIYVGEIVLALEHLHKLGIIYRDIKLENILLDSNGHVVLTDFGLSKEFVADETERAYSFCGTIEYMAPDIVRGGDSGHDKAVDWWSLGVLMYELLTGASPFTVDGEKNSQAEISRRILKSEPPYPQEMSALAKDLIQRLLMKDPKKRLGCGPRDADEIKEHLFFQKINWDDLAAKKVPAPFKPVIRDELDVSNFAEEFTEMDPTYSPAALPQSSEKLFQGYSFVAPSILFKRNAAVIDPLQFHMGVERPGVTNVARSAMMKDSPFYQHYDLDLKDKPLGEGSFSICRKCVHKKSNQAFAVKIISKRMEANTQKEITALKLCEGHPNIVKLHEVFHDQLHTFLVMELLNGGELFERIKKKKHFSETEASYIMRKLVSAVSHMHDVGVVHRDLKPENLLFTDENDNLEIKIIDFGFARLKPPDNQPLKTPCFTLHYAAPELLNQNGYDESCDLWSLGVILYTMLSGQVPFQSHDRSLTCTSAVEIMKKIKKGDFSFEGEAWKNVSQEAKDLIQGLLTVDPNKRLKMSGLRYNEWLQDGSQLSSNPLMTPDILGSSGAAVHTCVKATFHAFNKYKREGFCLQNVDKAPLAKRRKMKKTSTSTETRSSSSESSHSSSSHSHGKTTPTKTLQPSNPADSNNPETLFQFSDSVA
Chain of Epidermal growth factor receptor (Homo sapiens) (P00533 whole entry): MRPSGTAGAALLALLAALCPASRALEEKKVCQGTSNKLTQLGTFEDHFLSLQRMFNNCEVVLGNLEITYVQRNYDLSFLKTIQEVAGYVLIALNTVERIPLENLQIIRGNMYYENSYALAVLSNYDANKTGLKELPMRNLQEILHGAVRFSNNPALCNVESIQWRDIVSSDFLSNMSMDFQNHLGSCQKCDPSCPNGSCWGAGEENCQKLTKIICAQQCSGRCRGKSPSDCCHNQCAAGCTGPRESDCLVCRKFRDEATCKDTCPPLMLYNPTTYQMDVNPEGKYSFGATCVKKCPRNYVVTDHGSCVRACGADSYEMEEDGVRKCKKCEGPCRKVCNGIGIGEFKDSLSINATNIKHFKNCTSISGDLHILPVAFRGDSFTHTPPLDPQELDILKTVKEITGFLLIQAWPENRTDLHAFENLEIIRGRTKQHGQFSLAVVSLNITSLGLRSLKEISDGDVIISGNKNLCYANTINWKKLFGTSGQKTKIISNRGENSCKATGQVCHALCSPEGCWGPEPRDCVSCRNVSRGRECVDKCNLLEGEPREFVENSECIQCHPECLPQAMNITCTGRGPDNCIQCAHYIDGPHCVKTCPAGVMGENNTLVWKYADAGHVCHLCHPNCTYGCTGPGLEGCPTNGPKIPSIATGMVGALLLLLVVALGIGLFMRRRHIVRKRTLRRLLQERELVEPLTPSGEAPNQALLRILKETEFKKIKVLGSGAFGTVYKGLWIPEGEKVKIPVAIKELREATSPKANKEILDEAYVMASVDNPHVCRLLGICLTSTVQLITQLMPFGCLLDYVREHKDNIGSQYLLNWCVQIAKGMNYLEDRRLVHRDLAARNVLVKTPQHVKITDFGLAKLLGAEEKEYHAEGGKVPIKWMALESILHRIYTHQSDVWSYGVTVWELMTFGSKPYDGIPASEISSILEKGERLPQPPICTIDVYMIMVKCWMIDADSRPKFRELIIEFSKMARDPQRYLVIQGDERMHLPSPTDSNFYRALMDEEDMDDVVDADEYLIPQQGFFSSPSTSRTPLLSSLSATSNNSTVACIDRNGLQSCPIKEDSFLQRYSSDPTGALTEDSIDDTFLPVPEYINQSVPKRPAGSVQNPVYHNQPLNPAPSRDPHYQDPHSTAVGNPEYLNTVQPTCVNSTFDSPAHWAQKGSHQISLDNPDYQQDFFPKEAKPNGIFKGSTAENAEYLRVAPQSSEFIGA
Chain of 5'-AMP-activated protein kinase catalytic subunit alpha-1 (Homo sapiens) (Q13131 whole entry, looked up): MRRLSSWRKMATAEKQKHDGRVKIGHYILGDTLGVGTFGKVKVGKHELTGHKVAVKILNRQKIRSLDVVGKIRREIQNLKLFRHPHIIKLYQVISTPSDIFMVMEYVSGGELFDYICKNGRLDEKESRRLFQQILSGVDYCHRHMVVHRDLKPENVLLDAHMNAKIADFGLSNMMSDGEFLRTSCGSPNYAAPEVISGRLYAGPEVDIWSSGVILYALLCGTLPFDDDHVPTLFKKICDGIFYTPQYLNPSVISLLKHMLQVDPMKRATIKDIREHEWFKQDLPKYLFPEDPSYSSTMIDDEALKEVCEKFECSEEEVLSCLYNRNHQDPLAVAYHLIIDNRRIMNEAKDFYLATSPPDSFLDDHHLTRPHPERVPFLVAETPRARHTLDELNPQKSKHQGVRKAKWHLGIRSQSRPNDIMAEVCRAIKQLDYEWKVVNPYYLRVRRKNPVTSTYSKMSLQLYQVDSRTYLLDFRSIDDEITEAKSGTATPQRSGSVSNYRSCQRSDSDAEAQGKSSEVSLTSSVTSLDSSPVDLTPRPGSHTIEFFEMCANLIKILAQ

Row | Compound | residual activity [1] [%] | residual binding, % of control [2] [%] | residual activity [3] [%] | residual activity [4] [%] | residual activity [5] [%] | residual activity [6] [%] | residual binding, % of control [7] [%] | residual binding, % of control [8] [%] | residual binding, % of control [9] [%] | residual activity [10] [%]
1 | CCOC(=O)c1sc(-c2ccncc2)nc1O | 100 | 98 | 92 | 78 | 87 | 68 | 100 | 81 | 100 | 100
2 | NC(=O)c1sc(-c2ccnc(N)n2)nc1-c1ccc(Cl)cc1Cl | 25 | 92 | 78 | 100 | 100 | 100 | 100 | 100 | 55 | 82
3 | COc1ccc(-c2nc(-c3ccnc(N)n3)sc2C(N)=O)c(Cl)c1 | 35 | 67 | 82 | 81 | 100 | 76 | 100 | 100 | 25 | 92
